Source: ChEMBL document CHEMBL2057126, “Discovery of new inhibitors of Cdc25B dual specificity phosphatases by structure-based virtual screening” (J Med Chem, 2012)
Calls of active or inactive are those of the source. No cut-off for these calls is given here.

Tests used:
[1] = molecular target: T1, M-phase inducer phosphatase 2 (Homo sapiens) (UniProt P30305); assay: Inhibition of recombinant phosphatase activity of Cdc25B catalytic domain expressed in Escherichia coli BL21(DE3) using OMFP as substrate at 50 uM by spectrofluorimetric analysis
T1 sequence (whole entry): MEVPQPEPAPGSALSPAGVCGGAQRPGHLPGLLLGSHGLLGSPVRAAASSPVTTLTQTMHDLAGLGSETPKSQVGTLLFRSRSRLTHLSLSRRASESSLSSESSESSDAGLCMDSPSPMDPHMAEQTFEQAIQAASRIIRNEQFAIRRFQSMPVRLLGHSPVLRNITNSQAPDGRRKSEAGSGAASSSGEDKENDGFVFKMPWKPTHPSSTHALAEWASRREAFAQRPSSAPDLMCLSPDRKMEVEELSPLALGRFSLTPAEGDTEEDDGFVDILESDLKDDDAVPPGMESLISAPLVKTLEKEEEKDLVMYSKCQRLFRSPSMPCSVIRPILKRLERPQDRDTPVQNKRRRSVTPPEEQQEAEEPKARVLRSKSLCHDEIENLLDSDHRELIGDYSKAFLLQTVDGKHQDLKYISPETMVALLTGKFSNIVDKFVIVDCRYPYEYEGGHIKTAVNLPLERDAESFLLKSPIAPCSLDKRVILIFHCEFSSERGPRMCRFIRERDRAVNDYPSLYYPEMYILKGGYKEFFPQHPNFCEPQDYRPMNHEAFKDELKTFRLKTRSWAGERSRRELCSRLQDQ
Summary of the method: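 Single-point screen: percent inhibition of Cdc25B phosphatase activity (OMFP hydrolysis) measured with inhibitor at 50 μM.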

[2] = molecular target: T2, M-phase inducer phosphatase 2 (Homo sapiens, UniProt P30305); assay: Inhibition of recombinant phosphatase activity of Cdc25B catalytic domain expressed in Escherichia coli BL21(DE3) using OMFP as substrate by spectrofluorimetric analysis
T2 sequence (P30305 whole entry): T1 sequence (whole entry)

[3] = molecular target: T1, M-phase inducer phosphatase 2 (Homo sapiens); assay: Irreversible inhibition of recombinant phosphatase activity of Cdc25B catalytic domain expressed in Escherichia coli BL21(DE3) assessed as residual activity of enzyme measured after 10 fold dilution at 50 uM preincubated for 20 mins
Summary of the method: (§1)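 Dilution test: Cdc25B pretreated with inhibitor for up to 20 min, mixture diluted 10-fold, and residual phosphatase activity measured to judge reversible versus irreversible inhibition.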

[4] = molecular target: T1, M-phase inducer phosphatase 2 (Homo sapiens); assay: Reversible inhibition of recombinant phosphatase activity of Cdc25B catalytic domain expressed in Escherichia coli BL21(DE3) assessed as residual activity of enzyme measured after 10 fold dilution at 100 uM preincubated for 20 mins
[5] = molecular target: T1, M-phase inducer phosphatase 2 (Homo sapiens); assay: Inhibition of recombinant phosphatase activity of Cdc25B catalytic domain expressed in Escherichia coli BL21(DE3) using OMFP as substrate at 100 uM after 15 mins by fluorimetric assay
[6] = molecular target: T3, M-phase inducer phosphatase 3 (Homo sapiens) (UniProt P30307); assay: Inhibition of recombinant phosphatase activity of Cdc25C catalytic domain expressed in Escherichia coli BL21(DE3) using OMFP as substrate at 100 uM after 15 mins by fluorimetric assay
T3 sequence (whole entry): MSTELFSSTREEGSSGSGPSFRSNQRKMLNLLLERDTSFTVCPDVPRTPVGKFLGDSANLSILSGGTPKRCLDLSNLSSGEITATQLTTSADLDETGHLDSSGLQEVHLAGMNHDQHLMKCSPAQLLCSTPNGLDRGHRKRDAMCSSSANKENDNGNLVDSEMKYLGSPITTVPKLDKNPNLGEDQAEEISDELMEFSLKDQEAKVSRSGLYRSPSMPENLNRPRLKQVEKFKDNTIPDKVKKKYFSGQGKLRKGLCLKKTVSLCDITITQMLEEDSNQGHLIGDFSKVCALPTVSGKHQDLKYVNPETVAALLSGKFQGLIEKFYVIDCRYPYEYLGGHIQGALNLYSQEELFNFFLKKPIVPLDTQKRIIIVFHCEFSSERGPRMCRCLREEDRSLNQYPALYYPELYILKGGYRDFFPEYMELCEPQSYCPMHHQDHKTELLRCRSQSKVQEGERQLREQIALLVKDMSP

[7] = molecular target: T4, M-phase inducer phosphatase 1 (Homo sapiens) (UniProt P30304); assay: Inhibition of recombinant phosphatase activity of Cdc25A catalytic domain expressed in Escherichia coli BL21(DE3) using OMFP as substrate at 100 uM after 15 mins by fluorimetric assay
T4 sequence (whole entry): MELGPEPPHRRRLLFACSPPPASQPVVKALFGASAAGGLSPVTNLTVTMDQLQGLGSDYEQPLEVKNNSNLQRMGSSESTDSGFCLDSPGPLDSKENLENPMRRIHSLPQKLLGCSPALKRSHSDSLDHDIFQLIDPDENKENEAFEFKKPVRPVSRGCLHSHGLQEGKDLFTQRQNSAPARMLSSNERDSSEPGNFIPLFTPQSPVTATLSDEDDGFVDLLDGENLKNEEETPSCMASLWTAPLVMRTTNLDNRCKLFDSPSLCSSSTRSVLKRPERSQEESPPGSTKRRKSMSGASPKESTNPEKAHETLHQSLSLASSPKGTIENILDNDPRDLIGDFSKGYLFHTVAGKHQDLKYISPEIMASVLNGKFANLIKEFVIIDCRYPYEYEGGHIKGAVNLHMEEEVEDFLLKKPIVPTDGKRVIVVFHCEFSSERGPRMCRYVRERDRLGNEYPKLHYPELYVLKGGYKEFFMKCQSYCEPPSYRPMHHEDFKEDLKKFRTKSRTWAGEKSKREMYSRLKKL

[8] = molecular target: T5, M-phase inducer phosphatase 1 (Homo sapiens, UniProt P30304); assay: Inhibition of recombinant phosphatase activity of Cdc25A catalytic domain expressed in Escherichia coli BL21(DE3) using OMFP as substrate by spectrofluorimetric analysis
T5 sequence (P30304 whole entry): T4 sequence (whole entry)
Summary of the method: (§2)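 Purified recombinant Cdc25A catalytic domain; phosphatase activity measured as OMFP hydrolysis versus inhibitor concentration to derive IC50, with Ki calculated from kinetic measurements. Results are averages ± SD of three determinations.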

[9] = molecular target: T2, M-phase inducer phosphatase 2; assay: Competitive inhibition of recombinant phosphatase activity of Cdc25B catalytic domain expressed in Escherichia coli BL21(DE3) using OMFP as substrate by Lineweaver-Burk plot analysis
[10] = molecular target: T5, M-phase inducer phosphatase 1; assay: Inhibition of recombinant phosphatase activity of Cdc25A catalytic domain expressed in Escherichia coli BL21(DE3) using OMFP as substrate by Lineweaver-Burk plot analysis; summary of the method: as §2
[11] = molecular target: T1, M-phase inducer phosphatase 2 (Homo sapiens); assay: Reversible inhibition of recombinant phosphatase activity of Cdc25B catalytic domain expressed in Escherichia coli BL21(DE3) assessed as residual activity of enzyme measured after 10 fold dilution at 50 uM preincubated for 20 mins; summary of the method: as §1
[12] = molecular target: T1, M-phase inducer phosphatase 2 (Homo sapiens); assay: Reversible inhibition of recombinant phosphatase activity of Cdc25B catalytic domain expressed in Escherichia coli BL21(DE3) assessed as residual activity of enzyme measured after 10 fold dilution at 100 uM preincubated for 20 mins
Summary of the method: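 Cdc25B (0.5 μg) preincubated 20 min at room temperature with 100 μM inhibitor or DMSO vehicle, then diluted 10-fold. Residual phosphatase activity was read after adding OMFP substrate and expressed as percent of the untreated control. Mean ± SD of three determinations.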

Row | SMILES | inhibition [1] [%] | inhibition [5] [%] | inhibition [6] [%] | inhibition [7] [%] | further results
1 | O=C1C=C(Nc2cccc(C(=O)O)c2)c2ccccc2C1=O | 85 | – | – | – | IC50 [2]: 4.2 µM; inhibition [3]: Active
2 | CC1=NN(c2ccc(S(=O)(=O)O)cc2)C(=O)/C1=C/c1ccc(Cl)cc1 | – | 46 | 54 | 17 | inhibition [4]: Active
3 | O=C(O)c1ccc(C(=O)c2ccccc2C(=O)O)cc1 | 12 | – | – | – | –
4 | O=C(O)c1cccc(Oc2ccc(C(=O)O)c([N+](=O)[O-])c2)c1 | 37 | – | – | – | –
5 | O=C(O)C1CCCN1Cc1c[nH]c2ccccc12 (stereo unspecified) | – | 37 | 45 | 39 | –
6 | COc1cc(O)c(C(=O)c2ccccc2)cc1S(=O)(=O)O | 49 | – | – | – | –
7 | Cn1c(COc2ccccc2C(=O)O)nc2ccccc21 | – | 43 | 35 | 10 | inhibition [4]: Active
8 | O=C(O)c1cccc(F)c1C(=O)c1ccc2ccccc2c1 | 34 | – | – | – | –
9 | Nc1ccc(-c2ccc(Nc3cc(S(=O)(=O)O)c(N)c4c3C(=O)c3ccccc3C4=O)cc2)c(S(=O)(=O)O)c1 | – | 89 | 49 | 72 | –
10 | O=C(O)c1ccccc1C(=O)CCC(=O)c1ccccc1C(=O)O | 20 | – | – | – | –
11 | Sc1ccc2ccccc2c1CNCc1ccccc1 | – | 60 | 53 | 35 | –
12 | NS(=O)(=O)c1cc2c(cc1Cl)N=C(CCC(=O)O)NS2(=O)=O | – | 41 | 47 | 21 | inhibition [4]: Active
13 | O=C(O)c1cccc(Nc2ccccc2C(=O)O)c1 | 18 | – | – | – | –
14 | O=C(O)c1ccccc1C(=O)c1ccc(O)c([N+](=O)[O-])c1 | 13 | – | – | – | –
15 | O=C(O)c1ccccc1C(=O)c1cccc2ccccc12 | 41 | – | – | – | –
16 | COc1ccc(Cc2ccc3[nH]c(=O)cc(C)c3c2)cc1S(=O)(=O)O | – | – | – | – | IC50 [8]: 86 µM; Ki [9]: 84 µM; IC50 [2]: 133 µM; Ki [10]: 203 µM

Row | SMILES | inhibition [1] [%] | inhibition [5] [%] | inhibition [6] [%] | inhibition [7] [%] | further results
17 | CC(=O)c1ccc(C(=O)c2ccccc2C(=O)O)cc1 | 20 | – | – | – | –
18 | Nc1ccc(Cc2ccc(N)c(C(=O)O)c2)cc1C(=O)O | 52 | – | – | – | inhibition [11]: Active; IC50 [2]: 23.8 µM
19 | CC1C2C=CC1C(c1c3ccc(=O)c(O)c-3oc3c(O)c(O)ccc13)C2C(=O)O (stereo unspecified) | – | 98 | 98 | 98 | inhibition [12]: Active
20 | O=C(O)c1ccccc1-c1ccccc1C(=O)Nc1ccc2c(c1)nc(O)c1ccccc12 | – | 45 | 48 | 66 | inhibition [4]: Active
21 | O=C(C(=O)c1ccc(O)c(O)c1)c1ccc(O)c(O)c1 | 22 | – | – | – | –
22 | O=C(O)c1ccccc1C(=O)c1ccc(-c2ccccc2)cc1 | 54 | – | – | – | inhibition [11]: Active; IC50 [2]: 23.1 µM
23 | O=C(O)c1ccccc1C(=O)c1ccc(Cl)c([N+](=O)[O-])c1 | 13 | – | – | – | –
24 | CN(CCC(=O)O)C1=Nc2ccc(Cl)cc2C(c2ccccc2)=[N+]([O-])C1 | – | 43 | 48 | 28 | inhibition [4]: Active
25 | O=C1C=C(Nc2nc(C(=O)O)cc(=O)[nH]2)c2ccccc2C1=O | – | – | – | – | IC50 [2]: 9.9 µM
26 | O=C(Nc1ccc2ncccc2c1)Nc1ccc2ncccc2c1 | – | 32 | 48 | 47 | inhibition [4]: Active
27 | Nc1ccc(C(=O)O)cc1S(=O)(=O)c1cc(C(=O)O)ccc1N | 62 | – | – | – | inhibition [11]: Active; IC50 [2]: 20.1 µM
28 | O=C(O)c1cc(C(=O)C(=O)c2cc(C(=O)O)c(O)c3ccccc23)c2ccccc2c1O | 26 | – | – | – | –
29 | O=C1C=C(Nc2nc(O)cc(C(=O)O)n2)c2ccccc2C1=O | 60 | – | – | – | inhibition [3]: Active
30 | CC(C)(Oc1ccc(-c2cccc3ccccc23)cc1)C(=O)O | – | 40 | 50 | 47 | inhibition [4]: Active
31 | CNc1ccc(C(=O)c2ccccc2C(=O)O)cc1[N+](=O)[O-] | 65 | – | – | – | inhibition [11]: Active; IC50 [2]: 7.9 µM
32 | O=C(O)c1ccccc1C(=O)c1cccc([N+](=O)[O-])c1 | 17 | – | – | – | –
